Data from ChEMBL document CHEMBL1128434, “Gonadotropin-releasing hormone antagonists: novel members of the azaline B family” (1995).
One block for each molecule: values may come before it.

How the values were obtained:
[1] = target: T1, Gonadotropin-releasing hormone receptor (Rattus norvegicus) (UniProt P30969); test: In vitro potency to inhibit GnRH-mediated LH secretion by cultured pituitary cells relative to [Ac-delta-Pro1,DFpa2,DTrp36]GnRH.; type: functional, cell-based; settings: Pituitary gland cell
T1 sequence (whole entry): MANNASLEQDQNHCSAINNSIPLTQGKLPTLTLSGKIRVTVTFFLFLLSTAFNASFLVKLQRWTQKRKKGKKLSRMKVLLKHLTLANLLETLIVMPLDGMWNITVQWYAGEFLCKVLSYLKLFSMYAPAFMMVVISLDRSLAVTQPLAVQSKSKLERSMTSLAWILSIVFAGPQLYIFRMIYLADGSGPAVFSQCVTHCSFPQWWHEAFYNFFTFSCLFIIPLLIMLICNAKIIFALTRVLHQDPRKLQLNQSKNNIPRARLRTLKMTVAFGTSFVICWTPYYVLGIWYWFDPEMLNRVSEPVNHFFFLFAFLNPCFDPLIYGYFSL
Outline: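 Dispersed rat pituitary cells in culture; antagonist inhibition of GnRH-stimulated LH secretion. Potency expressed relative to standard antagonist [Ac-Δ3Pro1,D4FPhe2,DTrp3,6]GnRH taken as 1.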

Rattus norvegicus [2] = species: Rattus norvegicus; test: Effect in the anti ovulatory assay (AOA) in rats expressed as no. of rats ovulating/No of rats treated at 1.0 mg; 2/8; type: functional
[3] = target: T1, Gonadotropin-releasing hormone receptor (Rattus norvegicus); test: Duration of action, measured using castrated male rat assay to inhibit luteinizing hormone release.; fully active at 24 hr but not at 48 hr; type: functional
Rattus norvegicus [4] = species: Rattus norvegicus; test: Effect in the anti ovulatory assay (AOA) in rats expressed as no. of rats ovulating/No of rats treated at 1.0 mg; 2/9; type: functional
Rattus norvegicus [5] = species: Rattus norvegicus; test: Effect in the anti ovulatory assay (AOA) in rats expressed as no. of rats ovulating/No of rats treated at 2.5 mg; 2/8; type: functional
Rattus norvegicus [6] = species: Rattus norvegicus; test: Effect in the anti ovulatory assay (AOA) in rats expressed as no. of rats ovulating/No of rats treated at 1.0 mg; 4/6; type: functional
Rattus norvegicus [7] = species: Rattus norvegicus; test: Effect in the anti ovulatory assay (AOA) in rats expressed as no. of rats ovulating/No of rats treated at 1.0 mg; 6/6; type: functional
[8] = target: T1, Gonadotropin-releasing hormone receptor (Rattus norvegicus); test: Effect in the anti ovulatory assay (AOA) in rats expressed as no. of rats ovulating/No of rats treated at 2.5 mg; 0/8; type: functional
Rattus norvegicus [9] = species: Rattus norvegicus; test: Effect in the anti ovulatory assay (AOA) in rats expressed as no. of rats ovulating/No of rats treated at 100 mg; 0/4; type: functional
Rattus norvegicus [10] = species: Rattus norvegicus; test: Effect in the anti ovulatory assay (AOA) in rats expressed as no. of rats ovulating/No of rats treated at 10 mg; 2/2; type: functional
Rattus norvegicus [11] = species: Rattus norvegicus; test: Effect in the anti ovulatory assay (AOA) in rats expressed as no. of rats ovulating/No of rats treated at 50 mg; 4/8; type: functional
Rattus norvegicus [12] = species: Rattus norvegicus; test: Effect in the anti ovulatory assay (AOA) in rats expressed as no. of rats ovulating/No of rats treated at 1.0 mg; 5/8; type: functional
Rattus norvegicus [13] = species: Rattus norvegicus; test: Effect in the anti ovulatory assay (AOA) in rats expressed as no. of rats ovulating/No of rats treated at 0.5 mg; 3/4; type: functional
Rattus norvegicus [14] = species: Rattus norvegicus; test: Effect in the anti ovulatory assay (AOA) in rats expressed as no. of rats ovulating/No of rats treated at 0.5 mg; 3/3; type: functional
Rattus norvegicus [15] = species: Rattus norvegicus; test: Effect in the anti ovulatory assay (AOA) in rats expressed as no. of rats ovulating/No of rats treated at 1.0 mg; 3/7; type: functional

SMILES: CC(=O)N[C@@H](CC(N)=O)C(=O)Nc1ccc(C[C@H](NC(=O)[C@H](CO)NC(=O)[C@@H](Cc2cccnc2)NC(=O)[C@@H](Cc2ccc(Cl)cc2)NC(=O)[C@@H](Cc2ccc3ccccc3c2)NC(C)=O)C(=O)N[C@H](Cc2ccc(NC(=O)[C@@H](CC(N)=O)NC(C)=O)cc2)C(=O)N[C@@H](CC(C)C)C(=O)N[C@@H](CCCCNC(C)C)C(=O)N2CCC[C@H]2C(=O)N[C@H](C)N)cc1
No. of rats ovulated (Rattus norvegicus [5]): 2 | No. of rats ovulated (Rattus norvegicus [6]): 4

SMILES: CC(=O)N[C@H](Cc1ccc2ccccc2c1)C(=O)N[C@H](Cc1ccc(Cl)cc1)C(=O)N[C@H](Cc1cccnc1)C(=O)N[C@@H](CO)C(=O)N(C)[C@@H](Cc1ccc(Nc2n[nH]c(N)n2)cc1)C(=O)N[C@H](Cc1ccc(Nc2n[nH]c(N)n2)cc1)C(=O)N[C@@H](CC(C)C)C(=O)N[C@@H](Cc1ccc(NC(C)C)cc1)C(=O)N1CCC[C@H]1C(=O)N[C@H](C)N
No. of rats ovulated (Rattus norvegicus [9]): 0 | No. of rats ovulated (Rattus norvegicus [10]): 2 | No. of rats ovulated (Rattus norvegicus [11]): 4

SMILES: CC(=O)NCC(=O)Nc1ccc(C[C@H](NC(=O)[C@H](CO)NC(=O)[C@@H](Cc2cccnc2)NC(=O)[C@@H](Cc2ccc(Cl)cc2)NC(=O)[C@@H](Cc2ccc3ccccc3c2)NC(C)=O)C(=O)N[C@H](Cc2ccc(NC(=O)CNC(C)=O)cc2)C(=O)N[C@@H](CC(C)C)C(=O)N[C@@H](CCCCNC(C)C)C(=O)N2CCC[C@H]2C(=O)N[C@H](C)N)cc1
No. of rats ovulated (Rattus norvegicus [12]): 5 | Relative potency [1]: 0.85 | No. of rats ovulated (Rattus norvegicus [13]): 3 | Duration of action [3]: 24 h

Continued, in another order:

Relative potency [1]: 0.36 | Duration of action [3]: 24 h
SMILES: CC(=O)N[C@H](Cc1ccc2ccccc2c1)C(=O)N[C@H](Cc1ccc(Cl)cc1)C(=O)N[C@H](Cc1cccnc1)C(=O)N[C@@H](CO)C(=O)N[C@@H](Cc1ccc(NC(=O)[C@H](C)Nc2n[nH]c(N)n2)cc1)C(=O)N[C@H](Cc1ccc(NC(=O)[C@@H](C)Nc2n[nH]c(N)n2)cc1)C(=O)N[C@@H](CC(C)C)C(=O)N[C@@H](CCCCNC(C)C)C(=O)N1CCC[C@H]1C(=O)N[C@H](C)N
No. of rats ovulated (Rattus norvegicus [2]): 2

Relative potency [1]: 1.9 | Duration of action [3]: 24 h
SMILES: CC(=O)N[C@H](Cc1ccc2ccccc2c1)C(=O)N[C@H](Cc1ccc(Cl)cc1)C(=O)N[C@H](Cc1cccnc1)C(=O)N[C@@H](CO)C(=O)N(C)[C@@H](Cc1ccc(Nc2n[nH]c(N)n2)cc1)C(=O)N[C@H](Cc1ccc(Nc2n[nH]c(N)n2)cc1)C(=O)N[C@@H](CC(C)C)C(=O)N[C@@H](CCCCNC(C)C)C(=O)N1CCC[C@H]1C(=O)N[C@H](C)N
No. of rats ovulated (Rattus norvegicus [4]): 2

No. of rats ovulated [8]: 0
SMILES: CCCC(=O)Nc1ccc(C[C@H](NC(=O)[C@H](CO)NC(=O)[C@@H](Cc2cccnc2)NC(=O)[C@@H](Cc2ccc(Cl)cc2)NC(=O)[C@@H](Cc2ccc3ccccc3c2)NC(C)=O)C(=O)N[C@H](Cc2ccc(NC(=O)CCC)cc2)C(=O)N[C@@H](CC(C)C)C(=O)N[C@@H](CCCCNC(C)C)C(=O)N2CCC[C@H]2C(=O)N[C@H](C)N)cc1
No. of rats ovulated (Rattus norvegicus [7]): 6

Relative potency [1]: 2.8
SMILES: CC(=O)Nc1ccc(C[C@@H](NC(=O)[C@H](Cc2ccc(O)cc2)NC(=O)[C@H](CO)NC(=O)[C@@H](Cc2cccnc2)NC(=O)[C@@H](Cc2ccc(Cl)cc2)NC(=O)[C@@H](Cc2ccc3ccccc3c2)NC(C)=O)C(=O)N[C@@H](CC(C)C)C(=O)N[C@@H](CCCCNC(C)C)C(=O)N2CCC[C@H]2C(=O)N[C@H](C)N)cc1
No. of rats ovulated (Rattus norvegicus [14]): 3 | No. of rats ovulated (Rattus norvegicus [15]): 3
